Measurements as given in ChEMBL document CHEMBL1122887, “Structure-activity studies on the N-terminal region of growth hormone releasing factor” (1985).

Tests used:
Assay type in all cases: functional
Rattus norvegicus [1] = assay: Effect on plasma growth hormone in anesthetized rat at a dose of 4 ug/100 g of body weight
In short: (§1)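 Male Charles River rats (175–350 g) anesthetized with sodium pentobarbital (6 mg/100 g body wt); 30 min later, 6–9 per group received a single subcutaneous 0.5-mL injection of saline, GRF(1-29)NH₂ reference, or one of two analogue doses. Jugular vein blood was drawn 15 min post-injection, and plasma GH was measured by radioimmunoassay, reported as ng/mL ± SE.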

Rattus norvegicus [2] = assay: Percent growth hormone releasing activity in anesthetized rat relative to hpGRF (1-29)NH2
In short: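 In pentobarbital-anesthetized male Charles River rats (6–9/group), two subcutaneous analogue doses and GRF(1-29)NH₂ reference doses were given. Plasma GH was measured by radioimmunoassay in jugular blood taken 15 min post-injection. Relative potency with 95% confidence limits came from a four-point assay design by Pugsley's method. Not active means no activity at the doses tested.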

Rattus norvegicus [3] = assay: Effect on plasma growth hormone in anesthetized rat at a dose of 10 ug/100 g of body weight; in short: as §1
Rattus norvegicus [4] = assay: Effect on plasma growth hormone in anesthetized rat at a dose of 32 ug/100 g of body weight; in short: as §1
Rattus norvegicus [5] = assay: Effect on plasma growth hormone in anesthetized rat at a dose of 16 ug/100 g of body weight; in short: as §1
Rattus norvegicus [6] = assay: Effect on plasma growth hormone in anesthetized rat at a dose of 20 ug/100 g of body weight; in short: as §1
Rattus norvegicus [7] = assay: Effect on plasma growth hormone in anesthetized rat at a dose of 0.4 ug/100 g of body weight; in short: as §1
Rattus norvegicus [8] = assay: Effect on plasma growth hormone in anesthetized rat at a dose of 1 ug/100 g of body weight; in short: as §1
Rattus norvegicus [9] = assay: Effect on plasma growth hormone in anesthetized rat at a dose of 0.25 ug/100 g of body weight; in short: as §1
Rattus norvegicus [10] = assay: Effect on plasma growth hormone in anesthetized rat at a dose of 0.62 ug/100 g of body weight; in short: as §1
Rattus norvegicus [11] = assay: Effect on plasma growth hormone in anesthetized rat at a dose of 3 ug/100 g of body weight; in short: as §1
Rattus norvegicus [12] = assay: Effect on plasma growth hormone in anesthetized rat at a dose of 1.2 ug/100 g of body weight; in short: as §1
Rattus norvegicus [13] = assay: Effect on plasma growth hormone in anesthetized rat at a dose of 50 ug/100 g of body weight; in short: as §1
Rattus norvegicus [14] = assay: Effect on plasma growth hormone in anesthetized rat at a dose of 125 ug/100 g of body weight; in short: as §1

`CC[C@H](C)[C@H](NC(=O)[C@H](C)NC(=O)[C@H](CC(=O)O)NC(=O)[C@H](C)NC(=O)[C@@H](N)Cc1ccc(O)cc1)C(=O)N[C@@H](Cc1ccccc1)C(=O)N[C@H](C(=O)N[C@H](CC(N)=O)C(=O)N[C@@H](CO)C(=O)N[C@@H](Cc1ccc(O)cc1)C(=O)N[C@@H](CCCN=C(N)N)C(=O)N[C@@H](CCCCN)C(=O)N[C@H](C(=O)N[C@@H](CC(C)C)C(=O)NCC(=O)N[C@@H](CCC(N)=O)C(=O)N[C@@H](CC(C)C)C(=O)N[C@@H](CO)C(=O)N[C@@H](C)C(=O)N[C@@H](CCCN=C(N)N)C(=O)N[C@@H](CCCCN)C(=O)N[C@@H](CC(C)C)C(=O)N[C@@H](CC(C)C)C(=O)N[C@@H](CCC(N)=O)C(=O)N[C@@H](CC(=O)O)C(=O)N[C@H](C(=O)N[C@@H](CCSC)C(=O)N[C@@H](CO)C(=O)N[C@@H](CCCN=C(N)N)C(N)=O)[C@@H](C)CC)C(C)C)[C@@H](C)O` gave an Activity (Rattus norvegicus [1]) of 1296 ng/mL, an Activity (Rattus norvegicus [2]) of 221% and an Activity (Rattus norvegicus [3]) of 2397 ng/mL.
With `CC[C@H](C)[C@H](NC(=O)[C@H](C)NC(=O)[C@H](CC(=O)O)NC(=O)[C@@H](C)NC(=O)[C@@H](Cc1ccc(O)cc1)NC(C)=O)C(=O)N[C@@H](Cc1ccccc1)C(=O)N[C@H](C(=O)N[C@@H](CC(N)=O)C(=O)N[C@@H](CO)C(=O)N[C@@H](Cc1ccc(O)cc1)C(=O)N[C@@H](CCCN=C(N)N)C(=O)N[C@@H](CCCCN)C(=O)N[C@H](C(=O)N[C@@H](CC(C)C)C(=O)NCC(=O)N[C@@H](CCC(N)=O)C(=O)N[C@@H](CC(C)C)C(=O)N[C@@H](CO)C(=O)N[C@@H](C)C(=O)N[C@@H](CCCN=C(N)N)C(=O)N[C@@H](CCCCN)C(=O)N[C@@H](CC(C)C)C(=O)N[C@@H](CC(C)C)C(=O)N[C@@H](CCC(N)=O)C(=O)N[C@@H](CC(=O)O)C(=O)N[C@H](C(=O)N[C@@H](CCSC)C(=O)N[C@@H](CO)C(=O)N[C@@H](CCCN=C(N)N)C(N)=O)[C@@H](C)CC)C(C)C)[C@@H](C)O` (stereo in doubt; 19) the Activity (Rattus norvegicus [4]) was 2378 ng/mL, the Activity (Rattus norvegicus [2]) was 52% and the Activity (Rattus norvegicus [5]) was 504 ng/mL.
For `CC[C@H](C)[C@H](NC(=O)[C@H](C)NC(=O)[C@H](CC(=O)O)NC(=O)[C@H](C)NC(=O)[C@@H](N)Cc1ccc(O)cc1)C(=O)N[C@@H](Cc1ccccc1)C(=O)N[C@H](C(=O)N[C@@H](CC(N)=O)C(=O)N[C@@H](CO)C(=O)N[C@@H](Cc1ccc(O)cc1)C(=O)N[C@@H](CCCN=C(N)N)C(=O)N[C@@H](CCCCN)C(=O)N[C@H](C(=O)N[C@@H](CC(C)C)C(=O)NCC(=O)N[C@@H](CCC(N)=O)C(=O)N[C@@H](CC(C)C)C(=O)N[C@@H](CO)C(=O)N[C@@H](C)C(=O)N[C@@H](CCCN=C(N)N)C(=O)N[C@@H](CCCCN)C(=O)N[C@@H](CC(C)C)C(=O)N[C@@H](CC(C)C)C(=O)N[C@@H](CCC(N)=O)C(=O)N[C@@H](CC(=O)O)C(=O)N[C@H](C(=O)N[C@@H](CCSC)C(=O)N[C@@H](CO)C(=O)N[C@@H](CCCN=C(N)N)C(N)=O)[C@@H](C)CC)C(C)C)[C@@H](C)O`, the Activity (Rattus norvegicus [6]) was 1781 ng/mL.
Compound `CC[C@H](C)[C@H](NC(=O)[C@H](C)NC(=O)[C@H](CC(=O)O)NC(=O)[C@@H](C)NC(=O)[C@H](Cc1ccc(O)cc1)NC(C)=O)C(=O)N[C@@H](Cc1ccccc1)C(=O)N[C@H](C(=O)N[C@@H](CC(N)=O)C(=O)N[C@@H](CO)C(=O)N[C@@H](Cc1ccc(O)cc1)C(=O)N[C@@H](CCCN=C(N)N)C(=O)N[C@@H](CCCCN)C(=O)N[C@H](C(=O)N[C@@H](CC(C)C)C(=O)NCC(=O)N[C@@H](CCC(N)=O)C(=O)N[C@@H](CC(C)C)C(=O)N[C@@H](CO)C(=O)N[C@@H](C)C(=O)N[C@@H](CCCN=C(N)N)C(=O)N[C@@H](CCCCN)C(=O)N[C@@H](CC(C)C)C(=O)N[C@@H](CC(C)C)C(=O)N[C@@H](CCC(N)=O)C(=O)N[C@@H](CC(=O)O)C(=O)N[C@H](C(=O)N[C@@H](CCSC)C(=O)N[C@@H](CO)C(=O)N[C@@H](CCCN=C(N)N)C(N)=O)[C@@H](C)CC)C(C)C)[C@@H](C)O` has an Activity (Rattus norvegicus [2]) of 2558%, an Activity (Rattus norvegicus [7]) of 1300 ng/mL and an Activity (Rattus norvegicus [8]) of 2496 ng/mL.
In the case of `CC[C@H](C)[C@H](NC(=O)[C@H](C)NC(=O)[C@H](CC(=O)O)NC(=O)[C@@H](C)NC(=O)[C@@H](Cc1ccc(O)cc1)NC(C)=O)C(=O)N[C@@H](Cc1ccccc1)C(=O)N[C@H](C(=O)N[C@@H](CC(N)=O)C(=O)N[C@@H](CO)C(=O)N[C@@H](Cc1ccc(O)cc1)C(=O)N[C@@H](CCCN=C(N)N)C(=O)N[C@@H](CCCCN)C(=O)N[C@H](C(=O)N[C@@H](CC(C)C)C(=O)NCC(=O)N[C@@H](CCC(N)=O)C(=O)N[C@@H](CC(C)C)C(=O)N[C@@H](CO)C(=O)N[C@@H](C)C(=O)N[C@@H](CCCN=C(N)N)C(=O)N[C@@H](CCCCN)C(=O)N[C@@H](CC(C)C)C(=O)N[C@@H](CC(C)C)C(=O)N[C@@H](CCC(N)=O)C(=O)N[C@@H](CC(=O)O)C(=O)N[C@H](C(=O)N[C@@H](CCSC)C(=O)N[C@@H](CO)C(=O)N[C@@H](CCCN=C(N)N)C(N)=O)[C@@H](C)CC)C(C)C)[C@@H](C)O` (stereo in doubt; 12), the Activity (Rattus norvegicus [2]) is reported as 3817%, the Activity (Rattus norvegicus [9]) is reported as 1235 ng/mL and the Activity (Rattus norvegicus [10]) is reported as 2386 ng/mL.
Compound `CC[C@H](C)[C@H](NC(=O)[C@H](C)NC(=O)[C@H](CC(=O)O)NC(=O)[C@@H](C)NC(=O)[C@@H](Cc1ccc(O)cc1)NC(C)=O)C(=O)N[C@@H](Cc1ccccc1)C(=O)N[C@H](C(=O)N[C@@H](CC(N)=O)C(=O)N[C@@H](CO)C(=O)N[C@@H](Cc1ccc(O)cc1)C(=O)N[C@@H](CCCN=C(N)N)C(=O)N[C@@H](CCCCN)C(=O)N[C@H](C(=O)N[C@@H](CC(C)C)C(=O)NCC(=O)N[C@@H](CCC(N)=O)C(=O)N[C@@H](CC(C)C)C(=O)N[C@@H](CO)C(=O)N[C@@H](C)C(=O)N[C@@H](CCCN=C(N)N)C(=O)N[C@@H](CCCCN)C(=O)N[C@@H](CC(C)C)C(=O)N[C@@H](CC(C)C)C(=O)N[C@@H](CCC(N)=O)C(=O)N[C@@H](CC(=O)O)C(=O)N[C@H](C(=O)N[C@@H](CCSC)C(=O)N[C@@H](CO)C(=O)N[C@@H](CCCN=C(N)N)C(N)=O)[C@@H](C)CC)C(C)C)[C@@H](C)O` (stereo in doubt; 13) has an Activity (Rattus norvegicus [2]) of 1297%, an Activity (Rattus norvegicus [11]) of 3504 ng/mL and an Activity (Rattus norvegicus [12]) of 1329 ng/mL.
Compound `CC[C@H](C)[C@H](NC(=O)[C@H](C)NC(=O)[C@H](CC(=O)O)NC(=O)[C@@H](C)NC(=O)[C@@H](Cc1ccc(O)cc1)NC(C)=O)C(=O)N[C@@H](Cc1ccccc1)C(=O)N[C@H](C(=O)N[C@@H](CC(N)=O)C(=O)N[C@@H](CO)C(=O)N[C@@H](Cc1ccc(O)cc1)C(=O)N[C@@H](CCCN=C(N)N)C(=O)N[C@@H](CCCCN)C(=O)N[C@H](C(=O)N[C@@H](CC(C)C)C(=O)NCC(=O)N[C@@H](CCC(N)=O)C(=O)N[C@@H](CC(C)C)C(=O)N[C@@H](CO)C(=O)N[C@@H](C)C(=O)N[C@@H](CCCN=C(N)N)C(=O)N[C@@H](CCCCN)C(=O)N[C@@H](CC(C)C)C(=O)N[C@@H](CC(C)C)C(=O)N[C@@H](CCC(N)=O)C(=O)N[C@@H](CC(=O)O)C(=O)N[C@H](C(=O)N[C@@H](CCSC)C(=O)N[C@@H](CO)C(=O)N[C@@H](CCCN=C(N)N)C(N)=O)[C@@H](C)CC)C(C)C)[C@@H](C)O` (stereo in doubt; 5) has an Activity (Rattus norvegicus [13]) of 435 ng/mL, an Activity (Rattus norvegicus [2]) of less than 5% and an Activity (Rattus norvegicus [14]) of 670 ng/mL.
